From ChEMBL document CHEMBL1155126, “2-N-Methyl modifications and SAR studies of manzamine A” (Bioorg Med Chem, 2008) come the findings set out here.

SMILES strings stand for the structures. pIC50: −log10 of the molar value. Values after ≈ are worked out from the molar mass of the structure shown. Active and inactive are the calls of the source. The rule behind the calls is not given here. Some results are limits rather than exact numbers.

Data set [1] deals with Cryptococcus neoformans. Kind of data set: Antimicrobial activity against Cryptococcus neoformans ATCC 90113. Format: functional, organism-based. The method in brief:
(§1)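 Broth microdilution following modified CLSI methods; M. intracellulare by a modified Franzblau method. Samples serially diluted in 20% DMSO/saline and plated in duplicate. Inocula set by OD630 of suspensions in incubation broth. Growth read at 630 nm, or fluorescence 544ex/590em for M. intracellulare, before and after incubation. MIC is the lowest concentration with no detectable growth. MFC/MBC comes from subculturing clear wells onto agar.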

In another data set the test system is Aspergillus fumigatus. The experiment in a line: Antimicrobial activity against Aspergillus fumigatus ATCC 90906. Format: functional, organism-based. The method in brief: (§2)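 Modified CLSI broth microdilution; M. intracellulare by a modified Franzblau method. Samples were serially diluted in 20% DMSO/saline and tested in duplicate. Inocula were set by OD630 in broth. Growth was read before and after incubation at 630 nm, or by fluorescence 544ex/590em for A. fumigatus and M. intracellulare. MIC is the lowest concentration with no detectable growth; MFC/MBC is the lowest concentration giving no growth after 5 µL is subcultured to agar.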

In a further data set the test system is Pseudomonas aeruginosa. Kind of data set: Antimicrobial activity against Pseudomonas aeruginosa ATCC 27853. Format: functional, organism-based. An outline of the steps: as §2
Data set [2] concerns Cryptococcus neoformans. Kind of data set: Antimicrobial activity against Cryptococcus neoformans ATCC 90113 at 89 uM. Type of data set: functional, organism-based.
The next data set concerns Escherichia coli. The experiment in a line: Antimicrobial activity against Escherichia coli ATCC 35218. Format: functional, organism-based. An outline of the steps: as §2
Data set [3] relates to Plasmodium falciparum. Kind of data set: Antimalarial activity after 72 hrs against chloroquine-resistant Plasmodium falciparum W2 as LDH activity. Format: functional, organism-based. The conditions noted are these: W2, 72 h. The method in brief: (§3)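 D6 or W2 parasitised red cells (2% parasitemia, 2% hematocrit) in RPMI 1640 with 10% human serum and 60 µg/mL amikacin, added to serially diluted samples. Cultures were gassed with 90% N2/5% O2/5% CO2 and held 72 h at 37 °C. Parasite LDH was read with Malstat reagent plus NBT/PES, stopped with 5% acetic acid, at 650 nm.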

Data set [4] relates to Hepatitis C virus. The experiment in a line: Antiviral activity against HCV in Huh7 cells at 10 uM by replicon assay. Type of data set: functional, Hepacivirus hominis, Huh-7. The method in brief: (§4)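 HCV replicon in Huh-7 cells. Compound tested at 10 µM in triplicate, added immediately after seeding. HCV RNA and rRNA measured as ΔCt values and reported as % inhibition of each.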
Background: In antiviral work, replicon cells carry a viral genome segment that copies itself.

Data set [5] concerns Candida albicans. Kind of data set: Antimicrobial activity against Candida albicans ATCC 90028 at 89 uM. Type of data set: functional, organism-based.
For data set [6], the system named is Hepatitis C virus. The experiment in a line: Antiviral activity against HCV at 10 uM. Type of data set: functional, Hepacivirus hominis. An outline of the steps:
as §4

Data set [7] deals with Vero. The experiment in a line: Cytotoxicity against african green monkey Vero cells at 17 uM after 48 hrs by neutral red assay. Format: cell-based. The conditions noted are these: chlorocebus sabaeus. The method in brief: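 Vero cells seeded at 25,000 cells/well and incubated 24 h. Samples added at a range of concentrations, top concentration 17 µM, then incubated a further 48 h. Viable cells measured by Neutral Red uptake. IC50 taken from dose-response curves; doxorubicin positive control.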

The nature of data set [8]: Selectivity index, ratio of IC50 for african green monkey (Cercopithecus aethiops) Vero cells to IC50 for chloroquine-resistant Plasmodium falciparum W2. Type of data set: toxicity, cell-based. The settings on record: read-out: Ratio IC50. An outline of the steps: (§5)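 Ratio of Vero IC50 (neutral red, 48 h exposure) to P. falciparum IC50 from the 72 h LDH assay on the matching strain (W2 or D6).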

Data set [9] in a line: Selectivity index, ratio of IC50 for african green monkey (Cercopithecus aethiops) Vero cells to IC50 for chloroquine-sensitive Plasmodium falciparum D6. Format: toxicity, cell-based. The settings on record: read-out: Ratio IC50. An outline of the steps: as §5
The subject of data set [10] is Staphylococcus aureus. Kind of data set: Antimicrobial activity against methicillin-resistant Staphylococcus aureus ATCC 43300. Format: functional, organism-based. An outline of the steps:
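Modified CLSI broth microdilution; M. intracellulare by a modified Franzblau method. Samples were serially diluted in 20% DMSO/saline and tested in duplicate. Inocula were set by OD630 in broth. MIC is the lowest concentration with no detectable growth; MFC/MBC is the lowest concentration giving no growth after 5 µL is subcultured to agar.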

In data set [11] the test system is Mycobacterium intracellulare. Kind of data set: Antimicrobial activity against Mycobacterium intracellular ATCC 23068. Format: functional, organism-based. An outline of the steps:
as §1

The subject of data set [12] is Plasmodium falciparum. The experiment in a line: Antimalarial activity after 72 hrs against chloroquine-sensitive Plasmodium falciparum D6 as LDH activity. The settings on record: D6, 72 h. Format: functional, organism-based. The method in brief:
as §3

Data set [13] relates to Staphylococcus aureus. The experiment in a line: Antimicrobial activity against methicillin-resistant Staphylococcus aureus ATCC 43300 at 89 uM. Format: functional, organism-based.
Data set [14] has as its system Mycobacterium intracellulare. The experiment in a line: Antimicrobial activity against Mycobacterium intracellular ATCC 23068 at 89 uM. Type of data set: functional, organism-based.
Data set [15] concerns Plasmodium falciparum. Kind of data set: Antimalarial activity after 72 hrs against chloroquine-sensitive Plasmodium falciparum D6 at 8 uM as LDH activity. Format: functional, organism-based.
In data set [16] the test system is Plasmodium falciparum. Kind of data set: Antimalarial activity after 72 hrs against chloroquine-resistant Plasmodium falciparum W2 at 8 uM as LDH activity. Format: functional, organism-based.
Data set [17] deals with Vero. The experiment in a line: Cytotoxicity against african green monkey Vero cells after 48 hrs by neutral red assay. Type of data set: cell-based. The settings on record: Chlorocebus sabaeus. The method in brief:
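Vero monkey kidney fibroblasts were seeded at 25,000 cells/well and grown 24 h. Samples at graded concentrations were then added for 48 h. Viable cells were counted by neutral red uptake, and IC50 was taken from dose-response curves, with doxorubicin as positive control.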

The test system of data set [18] is Candida albicans. Kind of data set: Antimicrobial activity against Candida albicans ATCC 90028. Format: functional, organism-based. The method in brief: as §2
In data set [19] the test system is Candida albicans. The experiment in a line: Antimicrobial activity against Candida albicans ATCC 90028 at 91 uM. Type of data set: functional, organism-based.
Data set [20] deals with Staphylococcus aureus. The experiment in a line: Antimicrobial activity against methicillin-resistant Staphylococcus aureus ATCC 43300 at 91 uM. Type of data set: functional, organism-based.
Data set [21] relates to Staphylococcus aureus. The experiment in a line: Antimicrobial activity against methicillin-resistant Staphylococcus aureus ATCC 43300 at 3.0 uM. Format: functional, organism-based.
Data set [22] relates to Staphylococcus aureus. Kind of data set: Antimicrobial activity against methicillin-resistant Staphylococcus aureus ATCC 43300 at 87 uM. Format: functional, organism-based.
Data set [23] has as its system Candida albicans. Kind of data set: Antimicrobial activity against Candida albicans ATCC 90028 at 87 uM. Type of data set: functional, organism-based.
Data set [24] concerns Mycobacterium intracellulare. Kind of data set: Antimicrobial activity against Mycobacterium intracellular ATCC 23068 at 87 uM. Format: functional, organism-based.
Data set [25] has as its system Cryptococcus neoformans. Kind of data set: Antimicrobial activity against Cryptococcus neoformans ATCC 90113.

Take `C[n+]1ccc2c([nH]c3ccccc32)c1C1=C[C@@]2(O)CC/C=C\CCCCN3CCC1[C@]1(C[C@@H]4/C=C\CCCCN4[C@H]12)C3.O=S(=O)([O-])C(F)(F)F` (some centres undefined): the pIC50 was 4.15 in the data set on Cryptococcus neoformans [1]; 6.00 in the data set with Plasmodium falciparum [3]; 4.35 in the data set with Staphylococcus aureus [10]; 4.75 in [11]; 6.13 in the data set with Plasmodium falciparum [12]. For the same compound, the outcome with Aspergillus fumigatus, with Pseudomonas aeruginosa, in the data set with Cryptococcus neoformans [2], in the data set on Escherichia coli and with Candida albicans [5] was inactive. In addition, the Activity in the data set with Hepatitis C virus [4] is recorded as 100%; with Hepatitis C virus [6], 99.87%; with Vero [7], “Non-toxic”. Further, the selectivity ratio in data set [8] is greater than 17.5; in data set [9] it was greater than 24. In addition, the figures for the minimal bactericidal concentration (MBC) (with Staphylococcus aureus [10]; in [11]) were 89 µM and 44.5 µM, respectively. Also, the minimum inhibitory concentration (MIC) with Staphylococcus aureus [10] came out at 89 µM; in data set [11], 44.5 µM.

With `C[C@@H]1CC[C@H]2[C@@H](C)C(=O)O[C@@H]3O[C@@]4(C)CC[C@@H]1[C@]32OO4` [ARTEMISININ], the pIC50 in the data set with Plasmodium falciparum [3] was 8.35; in the data set with Plasmodium falciparum [12] it was 8.20. The Activity result in the data set on Vero [7] is recorded as “Non-toxic”. The values for the selectivity ratio in data set [8] and in [9] were greater than 3700 and greater than 2700, respectively.

In the case of `CCN(CC)CCCC(C)Nc1ccnc2cc(Cl)ccc12` (centres undefined) [CHLOROQUINE], the Activity entry with Vero [7] is “Non-toxic”.

As to `Cn1c2ccccc2c2ccnc(C3=C[C@@]4(O)CC/C=C\CCCCN5CCC3[C@]3(C[C@@H]6/C=C\CCCCN6[C@H]34)C5)c21` (some centres undefined) [9N-METHYLMANZAMINE A], the outcome (in the data set on Aspergillus fumigatus; in the data set with Staphylococcus aureus [13]; with Pseudomonas aeruginosa; in the data set on Cryptococcus neoformans [2]; in the data set on Escherichia coli; in [14]) was inactive. The outcome with Candida albicans [5], in the data set on Plasmodium falciparum [15] and in the data set with Plasmodium falciparum [16] was inactive. In addition, the Activity entry in the data set with Vero [7] was “Non-toxic”.

For `O[C@]12C=C(c3nccc4c3[nH]c3ccccc34)[C@@H]3CCN(CCCC/C=C\CC1)C[C@@]31C[C@@H]3/C=C\CCCCN3[C@H]12` [MANZAMINE A], the negative-log IC50 (pIC50) with Vero [17] was 6.30; in the data set on Cryptococcus neoformans [1] it was 5.57; in the data set with Candida albicans [18], 4.79; in the data set on Plasmodium falciparum [3], 7.70; in the data set with Staphylococcus aureus [10], 6.74; in data set [11], 6.74. Besides, the negative-log IC50 (pIC50) in the data set with Plasmodium falciparum [12] is 7.77. In the data set with Cryptococcus neoformans [1], this compound displayed an MFC of 23 µM (≈ 12.6 µg/mL). In addition, the values for the MIC (with Cryptococcus neoformans [1]; in data set [11]) were 5.7 µM (≈ 3.13 µg/mL) and 0.36 µM (≈ 0.198 µg/mL), respectively. Further, the outcome with Aspergillus fumigatus, with Candida albicans [19], in the data set with Staphylococcus aureus [20], with Pseudomonas aeruginosa and in the data set with Escherichia coli was inactive. Further, the selectivity ratio in data set [8] was found to be 25.2; in data set [9] it was 29.4. Further, the minimal bactericidal concentration (MBC) in data set [11] is 2.84 µM (≈ 1.56 µg/mL).

Consider `O=C(O)c1cn(C2CC2)c2cc(N3CCNCC3)c(F)cc2c1=O` [CIPROFLOXACIN], for which the outcome with Staphylococcus aureus [21] was inactive. The compound also came in with a minimal inhibitory concentration (MIC) in the data set on Staphylococcus aureus [10] of 1.5 µM (≈ 0.497 µg/mL). In [11], this compound had a negative-log IC50 (pIC50) of 5.96, a minimal bactericidal concentration (MBC) of 3 µM (≈ 0.994 µg/mL) and an MIC of 1.5 µM (≈ 0.497 µg/mL).

In the data set with Cryptococcus neoformans [1], `CO[C@]12C=C(c3c4[nH]c5ccccc5c4cc[n+]3C)C3CCN(CCCC/C=C\CC1)C[C@@]31C[C@@H]3/C=C\CCCCN3[C@H]12.O=S(=O)([O-])C(F)(F)F` (some centres undefined) showed a pIC50 of 4.28. Also, the MFC against Cryptococcus neoformans [1] turned out to be 87 µM. The compound further came in with an MIC in the data set with Cryptococcus neoformans [1] of 87 µM. Further, the outcome in the data set with Staphylococcus aureus [22], with Aspergillus fumigatus, with Pseudomonas aeruginosa, in the data set on Escherichia coli, in the data set with Candida albicans [23] and in the data set with Plasmodium falciparum [15] was inactive. Besides, the result (with Plasmodium falciparum [16]; in data set [24]) was inactive. The Activity entry with Vero [7] is on record as “Non-toxic”.

Turning to `C[C@@H]1[C@H](O)[C@@H](C)/C=C/C=C/C=C/C=C/C=C/C=C/C=C/[C@H](O[C@@H]2O[C@H](C)[C@@H](O)[C@H](N)[C@@H]2O)C[C@@H]2O[C@](O)(C[C@@H](O)C[C@@H](O)[C@H](O)CC[C@@H](O)C[C@@H](O)CC(=O)O[C@H]1C)C[C@H](O)[C@H]2C(=O)O` [AMPHOTERICIN B], in the data set on Candida albicans [18], the MFC amounted to 1.35 µM (≈ 1.25 µg/mL). The compound also had a negative logarithm of the IC50 (pIC50) in the data set on Cryptococcus neoformans [25] of 6.10. In the data set with Cryptococcus neoformans [2], this compound had an MFC of 1.35 µM (≈ 1.25 µg/mL) and an MIC of 1.35 µM (≈ 1.25 µg/mL).

For orientation: pIC50 means the negative decadic logarithm of the IC50, by convention in mol/L. As a reminder, the MBC is the lowest tested concentration that kills the bacteria rather than only halting them. By MIC is commonly meant the lowest concentration that inhibits growth of the organism.
